Source: ChEMBL document CHEMBL1122837, “Angiotensin converting enzyme inhibitors: N-substituted D-glutamic acid gamma dipeptides” (J Med Chem, 1985)

Assays:
[1] = target: T1, Angiotensin-converting enzyme (Oryctolagus cuniculus, UniProt P12822); test: In vitro inhibition of angiotensin I converting enzyme from rabbit lung; type: tissue-based
T1 sequence (P12822 whole entry): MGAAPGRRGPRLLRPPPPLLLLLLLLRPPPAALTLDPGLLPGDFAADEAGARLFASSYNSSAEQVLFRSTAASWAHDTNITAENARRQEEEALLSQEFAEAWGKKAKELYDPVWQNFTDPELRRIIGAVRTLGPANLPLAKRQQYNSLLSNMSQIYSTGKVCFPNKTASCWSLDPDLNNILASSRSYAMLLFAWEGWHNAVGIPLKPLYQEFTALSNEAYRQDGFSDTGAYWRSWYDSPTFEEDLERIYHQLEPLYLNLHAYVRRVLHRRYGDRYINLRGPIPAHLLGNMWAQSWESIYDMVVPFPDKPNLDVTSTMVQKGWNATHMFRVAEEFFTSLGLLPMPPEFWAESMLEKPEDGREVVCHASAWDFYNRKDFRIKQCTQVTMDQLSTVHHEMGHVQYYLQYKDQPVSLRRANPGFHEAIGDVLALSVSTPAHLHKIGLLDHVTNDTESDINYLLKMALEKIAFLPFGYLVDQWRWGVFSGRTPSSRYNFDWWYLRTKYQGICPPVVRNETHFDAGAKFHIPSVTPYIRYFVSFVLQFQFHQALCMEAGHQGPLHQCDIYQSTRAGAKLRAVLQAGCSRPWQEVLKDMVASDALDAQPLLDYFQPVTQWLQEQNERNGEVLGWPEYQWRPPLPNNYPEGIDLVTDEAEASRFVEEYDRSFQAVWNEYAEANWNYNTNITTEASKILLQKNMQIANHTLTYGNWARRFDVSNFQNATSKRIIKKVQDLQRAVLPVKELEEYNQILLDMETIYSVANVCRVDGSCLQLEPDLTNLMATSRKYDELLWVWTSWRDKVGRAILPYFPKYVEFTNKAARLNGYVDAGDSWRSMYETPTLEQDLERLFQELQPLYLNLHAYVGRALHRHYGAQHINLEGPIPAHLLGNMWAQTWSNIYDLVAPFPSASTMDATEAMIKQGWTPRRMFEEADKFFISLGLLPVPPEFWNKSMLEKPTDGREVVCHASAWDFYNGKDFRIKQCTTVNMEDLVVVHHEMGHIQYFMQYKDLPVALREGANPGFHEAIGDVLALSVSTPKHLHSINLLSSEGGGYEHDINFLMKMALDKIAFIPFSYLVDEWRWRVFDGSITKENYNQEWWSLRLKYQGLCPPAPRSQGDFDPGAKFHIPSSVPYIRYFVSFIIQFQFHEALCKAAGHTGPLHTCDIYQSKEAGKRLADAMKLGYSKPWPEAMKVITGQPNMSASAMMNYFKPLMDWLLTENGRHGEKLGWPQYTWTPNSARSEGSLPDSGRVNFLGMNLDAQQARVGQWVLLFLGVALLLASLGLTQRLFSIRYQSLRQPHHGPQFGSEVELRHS

[2] = tested on: Rattus norvegicus; test: Percent inhibitory activity against angiotensin I pressor response 2 hr after peroral administration at dose 1 mg/kg; type: functional; settings: route oral
In short: (§1)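 Normotensive rats were dosed orally. The angiotensin I pressor response was followed, and the maximum percent inhibition 2 h after administration was reported.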

[3] = tested on: Rattus norvegicus; test: Percent inhibitory activity against angiotensin I pressor response 15 min after intravenous administration at dose 0.1 mg/kg; type: functional; settings: 0.25 h
In short: (§2)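 Normotensive rats received the test compound intravenously. The angiotensin I pressor response was measured 15 min after dosing and reported as percent inhibition.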

[4] = tested on: Rattus norvegicus; test: Percent inhibitory activity against angiotensin I pressor response 2 hr after peroral administration at dose 10 mg/kg; type: functional; settings: route oral; in short: as §1
[5] = tested on: Rattus norvegicus; test: Percent inhibitory activity against angiotensin I pressor response 15 min after intravenous administration at dose 1 mg/kg; type: functional; settings: 0.25 h; in short: as §2

IC50 [1] [nM]	SMILES	also measured
44	O=C(Nc1ccccc1)N[C@H](CCC(=O)N1c2ccccc2C[C@H]1C(=O)O)C(=O)O	–
500	O=C(N[C@@H](CCC(=O)N1c2ccccc2CC1C(=O)O)C(=O)O)OCc1ccccc1 (some centres undefined)	–
7	O=C(NC(CCC(=O)N1c2ccccc2C[C@@H]1C(=O)O)C(=O)O)OCc1ccccc1 (some centres undefined)	inhibition in vivo at 1 mg/kg [2]: 0%; inhibition in vivo at 0.1 mg/kg [3]: 70%
7	CN(C)CCOC(=O)[C@@H]1Cc2ccccc2N1C(=O)CC[C@@H](NC(=O)OCc1ccccc1)C(=O)O	–
2200	CCOC(=O)[C@@H](CCC(=O)N1c2ccccc2C[C@H]1C(=O)O)NC(=O)c1cccnc1	inhibition in vivo at 10 mg/kg [4]: 30%; inhibition in vivo at 1 mg/kg [5]: 100%
52	O=C1OCN(C(=O)OCc2ccccc2)[C@@H]1CCC(=O)N1c2ccccc2C[C@H]1C(=O)O	–
188	NCCCCC(N)C(=O)N[C@H](CCC(=O)N1c2ccccc2C[C@H]1C(=O)O)C(=O)O (some centres undefined)	–
17	O=C(N[C@H](CCC(=O)N1C[C@H]2CCCC[C@H]2C[C@H]1C(=O)O)C(=O)O)OCc1ccccc1	–
40	O=C(O)CN(C(=O)CC[C@@H](NC(=O)OCc1ccccc1)C(=O)O)C1CCCC1	–
21	COc1ccc(N(CC(=O)O)C(=O)CC[C@@H](NC(=O)OCc2ccccc2)C(=O)O)cc1OC	–
37	CN(C)CCCOC(=O)[C@@H]1Cc2ccccc2N1C(=O)CC[C@@H](NC(=O)OCc1ccccc1)C(=O)O	–
50	O=C(N[C@H](CCC(=O)N1CCC[C@H]1C(=O)O)C(=O)O)OCc1ccccc1	–
10000	N[C@H](CCC(=O)N1c2ccccc2C[C@H]1C(=O)O)C(=O)O	–
88	O=C(N[C@H](CCC(=O)N1c2ccccc2CCC1C(=O)O)C(=O)O)OCc1ccccc1 (some centres undefined)	–
160	NC(=O)[C@@H]1Cc2ccccc2N1C(=O)CC[C@@H](NC(=O)OCc1ccccc1)C(=O)O	–
40	O=C(CCc1ccccc1)N[C@H](CCC(=O)N1c2ccccc2C[C@H]1C(=O)O)C(=O)O	inhibition in vivo at 1 mg/kg [5]: 76%
28	O=C(N[C@H](CCC(=O)N1c2ccccc2C[C@H]1C(=O)O)C(=O)O)c1ccccc1	inhibition in vivo at 0.1 mg/kg [3]: 55%
29	O=C(O)[C@@H](CCC(=O)N1c2ccccc2C[C@H]1C(=O)O)NS(=O)(=O)Cc1ccccc1	–
300	O=C(O)[C@@H](CCC(=O)N1c2ccccc2C[C@H]1C(=O)O)NCc1ccccc1	–
57	O=C(N[C@H](CCC(=O)N1c2ccccc2C[C@H]1C(=O)O)C(=O)O)c1ccccn1	–
2.7	O=C(N[C@H](CCC(=O)N1[C@H](C(=O)O)C[C@@H]2CCCC[C@@H]21)C(=O)O)OCc1ccccc1	–
24	O=C(N[C@H](CCC(=O)N1c2ccccc2C[C@H]1C(=O)O)C(=O)O)c1cccnc1	inhibition in vivo at 1 mg/kg [2]: 0%; inhibition in vivo at 0.1 mg/kg [3]: 79%
4700	CCOC(=O)[C@@H]1Cc2ccccc2N1C(=O)CC[C@@H](NC(=O)OCc1ccccc1)C(=O)O	–
61	O=C(NCCCCC(NC(=O)OCc1ccccc1)C(=O)N[C@H](CCC(=O)N1c2ccccc2C[C@H]1C(=O)O)C(=O)O)OCc1ccccc1 (some centres undefined)	–
95	CC(=O)N[C@H](CCC(=O)N1c2ccccc2C[C@H]1C(=O)O)C(=O)O	–
350	O=C(N[C@H](CCC(=O)N1c2ccccc2C[C@H]1C(=O)OCc1cccnc1)C(=O)O)OCc1ccccc1	inhibition in vivo at 10 mg/kg [4]: 15%; inhibition in vivo at 1 mg/kg [5]: 70%
14	O=C(N[C@H](CCC(=O)N1Cc2ccccc2C[C@H]1C(=O)O)C(=O)O)OCc1ccccc1	–
20	Cc1ccc(S(=O)(=O)N[C@H](CCC(=O)N2c3ccccc3C[C@H]2C(=O)O)C(=O)O)cc1	–
10000	O=C(O)[C@@H](CCC(=O)N1c2ccccc2C[C@H]1C(=O)O)N(Cc1ccccc1)C(=O)OCc1ccccc1	–
